Assay results from ChEMBL document CHEMBL1914331, “N-O chemistry for antibiotics: discovery of N-alkyl-N-(pyridin-2-yl)hydroxylamine scaffolds as selective antibacterial agents using nitroso Diels-Alder and ene chemistry” (J Med Chem, 2011).

Legend:
Micrococcus luteus = assay: Antimicrobial activity against Micrococcus luteus ATCC 10240 after 24 hrs by Kirby-Bauer agar diffusion assay; assay type: functional
In short: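 Modified Kirby-Bauer well diffusion. Overnight LB cultures (18–24 h) were standardized in 0.9% saline to 0.5 McFarland and mixed into melted MHII agar at 47–50 °C, giving ~5×10³ CFU/mL. 9 mm wells received 50 µL of 2.0 mM compound in 10:1 MeOH:DMSO. Plates were incubated 24 h at 37 °C, then growth-inhibition zone diameter was measured (mm) by caliper.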

MCF7 = assay: Cytotoxicity against human MCF7 cells; assay type: cell-based
PC-3 = assay: Cytotoxicity against human PC3 cells; assay type: cell-based
HeLa = assay: Cytotoxicity against human HeLa cells; assay type: cell-based

Row | Structure (SMILES) | diameter of the inhibition zone (DIZ) (Micrococcus luteus) | Activity (MCF7) | Activity (PC-3) | Activity (HeLa)
1 | Cc1ccnc(N=O)c1 | <=14 mm | Non-toxic | Non-toxic | Non-toxic
2 | C=C(C)C(C)(C)N(O)c1cc(C)on1 | >14 mm | Non-toxic | Non-toxic | Non-toxic
3 | CC(C)(C)OC(=O)NO | <=14 mm | Non-toxic | Non-toxic | Non-toxic
4 | C[C@H](NC(=O)OC(C)(C)C)C(=O)NO | <=14 mm | Non-toxic | Non-toxic | Non-toxic
5 | CC(C)C[C@H](NC(=O)OC(C)(C)C)C(=O)NO | <=14 mm | Non-toxic | Non-toxic | Non-toxic
6 | Cc1cccc(N=O)n1 | <=14 mm | Non-toxic | Non-toxic | Non-toxic
7 | O=Nc1ccccn1 | <=14 mm | Non-toxic | Non-toxic | Non-toxic
8 | CCc1cccc(N=O)n1 | <=14 mm | Non-toxic | Non-toxic | Non-toxic
9 | Cc1cccnc1N=O | <=14 mm | Non-toxic | Non-toxic | Non-toxic
10 | O=Nc1ccc(Cl)cn1 | <=14 mm | Non-toxic | Non-toxic | Non-toxic
11 | O=Nc1ccc(Br)cn1 | <=14 mm | Non-toxic | Non-toxic | Non-toxic
12 | O=Nc1ccc(I)cn1 | <=14 mm | Non-toxic | Non-toxic | Non-toxic
13 | O=Nc1ncc(Cl)cc1Cl | <=14 mm | Non-toxic | Non-toxic | Non-toxic
14 | Cc1nc(N=O)ccc1Br | <=14 mm | Non-toxic | Non-toxic | Non-toxic
15 | O=Nc1ncc(C(F)(F)F)cc1Cl | <=14 mm | Non-toxic | Non-toxic | Non-toxic
16 | O=Nc1ccc2ccccc2n1 | <=14 mm | Non-toxic | Non-toxic | Non-toxic
17 | Cc1cc(N=O)no1 | <=14 mm | Non-toxic | Non-toxic | Non-toxic
18 | CC(C)(C)O[C@@H]1C=CC[C@H]1N(O)c1ccc(Cl)cn1 | >14 mm | Non-toxic | Non-toxic | Non-toxic
19 | C=C(CN(O)c1cc(C)on1)c1ccccc1 | >14 mm | Non-toxic | Non-toxic | Non-toxic
20 | COc1ccc(CON(C)c2ccccn2)cc1 | <=14 mm | Non-toxic | Non-toxic | Non-toxic
21 | CCCN(OCc1ccc(OC)cc1)c1ccccn1 | <=14 mm | Non-toxic | Non-toxic | Non-toxic
22 | CCCCCCN(OCc1ccc(OC)cc1)c1ccccn1 | <=14 mm | Non-toxic | Non-toxic | Non-toxic
23 | COc1ccc(CON(CCc2ccccc2)c2ccccn2)cc1 | <=14 mm | Non-toxic | Non-toxic | Non-toxic
24 | C=CCN(OCc1ccc(OC)cc1)c1ccccn1 | <=14 mm | Non-toxic | Non-toxic | Non-toxic
25 | COc1ccc(CON(Cc2cccc(Oc3ccccc3)c2)c2ccccn2)cc1 | <=14 mm | Non-toxic | Non-toxic | Non-toxic
26 | COc1ccc(CON(Cc2ccc(C(F)(F)F)cc2)c2ccccn2)cc1 | <=14 mm | Non-toxic | Non-toxic | Non-toxic

Row | Structure (SMILES) | diameter of the inhibition zone (DIZ) (Micrococcus luteus) | Activity (MCF7) | Activity (PC-3) | Activity (HeLa)
27 | COc1ccc(CON(Cc2ccc(OC(F)(F)F)cc2)c2ccccn2)cc1 | <=14 mm | Non-toxic | Non-toxic | Non-toxic
28 | COc1ccc(CON(Cc2ccccc2)c2cccnc2)cc1 | – | Non-toxic | Non-toxic | Non-toxic
29 | COc1ccc(CON(Cc2ccccc2)Cc2ccccn2)cc1 | – | Non-toxic | Non-toxic | Non-toxic
30 | CC(C)(C)OC1C=C[C@@H](N(O)c2ccc(Cl)cn2)C1 (mixture of isomers) | >14 mm | Non-toxic | Non-toxic | Non-toxic
31 | CC(C)OC1C=C[C@@H](N(O)c2ccc(Cl)cn2)C1 (mixture of isomers) | >14 mm | Non-toxic | Non-toxic | Non-toxic
32 | COC1C=C[C@@H](N(O)c2ccc(Br)cn2)C1 (mixture of isomers) | >14 mm | Non-toxic | Non-toxic | Non-toxic
33 | CC(C)OC1C=C[C@@H](N(O)c2ccc(Br)cn2)C1 (mixture of isomers) | >14 mm | Non-toxic | Non-toxic | Non-toxic
34 | CC(C)(C)OC1C=C[C@@H](N(O)c2ccc(Br)cn2)C1 (mixture of isomers) | >14 mm | Non-toxic | Non-toxic | Non-toxic
35 | COC1C=C[C@@H](N(O)c2cccc(C)n2)C1 (mixture of isomers) | >14 mm | Non-toxic | Non-toxic | Non-toxic
36 | Cc1cccc(N(O)[C@@H]2C=CC(OC(C)C)C2)n1 (mixture of isomers) | >14 mm | Non-toxic | Non-toxic | Non-toxic
37 | COC1C=C[C@@H](N(O)c2cc(C)on2)C1 (mixture of isomers) | >14 mm | Non-toxic | Non-toxic | Non-toxic
38 | Cc1cc(N(O)[C@@H]2C=CC(OC(C)(C)C)C2)no1 (mixture of isomers) | >14 mm | Non-toxic | Non-toxic | Non-toxic
39 | C=C(C)C(C)N(O)C(=O)[C@H](C)NC(=O)OC(C)(C)C (mixture of isomers) | <=14 mm | Non-toxic | Non-toxic | Non-toxic
40 | O=C(Cc1ccccc1)N1OC2C=CC1C2 (racemic) | <=14 mm | Non-toxic | Non-toxic | Non-toxic
41 | O=C(Cc1ccccc1)N1OC2C=CC1CC2 (racemic) | <=14 mm | Non-toxic | Non-toxic | Non-toxic
42 | O=C(c1ccccc1)N1OC2C=CC21 (racemic) | <=14 mm | Non-toxic | Non-toxic | Non-toxic
43 | CC(C)(C)OC(=O)N1OC2C=CC1C2 (racemic) | <=14 mm | Non-toxic | Non-toxic | Non-toxic
44 | Brc1ccc(N2OC3C=CC2CC3)nc1 (racemic) | <=14 mm | Non-toxic | Non-toxic | Non-toxic
45 | Clc1ccc(N2OC3C=CC2C3)nc1 (racemic) | <=14 mm | Non-toxic | Non-toxic | Non-toxic
46 | Brc1ccc(N2OC3C=CC2C3)nc1 (racemic) | <=14 mm | Non-toxic | Non-toxic | Non-toxic
47 | Cc1cccc(N2OC3C=CC2C3)n1 (racemic) | <=14 mm | Non-toxic | Non-toxic | Non-toxic
48 | Cc1cccc(N2OC3C=CC2CC3)n1 (racemic) | <=14 mm | Non-toxic | Non-toxic | Non-toxic
49 | Cc1cc(N2OC3C=CC2C3)no1 (racemic) | <=14 mm | Non-toxic | Non-toxic | Non-toxic
50 | CO[C@@H]1C=C[C@@H](N(O)C(=O)Cc2ccccc2)C1 (racemic) | <=14 mm | Non-toxic | Non-toxic | Non-toxic
51 | CC(C)(C)O[C@@H]1C=C[C@@H](N(O)C(=O)Cc2ccccc2)C1 (racemic) | <=14 mm | Non-toxic | Non-toxic | Non-toxic
